Experimental data published in ChEMBL document CHEMBL4406859, “Antitumor and antiviral activities of 4-substituted 1,2,3-triazolyl-2,3-dibenzyl-L-ascorbic acid derivatives” (Eur J Med Chem, 2019).
pEC50, pIC50: −log10 of the molar value.

How the values were obtained:
A549 = assay: Antiproliferative activity against human A549 cells assessed as reduction in cell viability incubated for 72 hrs by MTT assay; type: functional, cell-based; settings: A549, 72 h
Summary of the method: (§1)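 Cells (ATCC) grown in DMEM with 10 FBS, penicillin/streptomycin, 2 mM glutamine, 37 °C, 5 CO2. 5000 cells/well seeded; after 24 h, freshly prepared dilutions at five concentrations (0.01–100 μM) added for 72 h. MTT read-out; absorbance converted to percentage growth by NIH formulas. Two experiments in quadruplicate; IC50 by linear regression.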

CFPAC-1 = assay: Antiproliferative activity against human CFPAC-1 cells assessed as reduction in cell viability incubated for 72 hrs by MTT assay; type: functional, cell-based; settings: Homo sapiens, CFPAC-1, 72 h; read-out: IC50; summary of the method: as §1
HCT-116 = assay: Antiproliferative activity against human HCT116cells assessed as reduction in cell viability incubated for 72 hrs by MTT assay; type: functional, cell-based; settings: HCT-116, 72 h; summary of the method: as §1
HeLa = assay: Antiproliferative activity against human HeLa cells assessed as reduction in cell viability incubated for 72 hrs by MTT assay; type: functional, cell-based; summary of the method: as §1
HepG2 = assay: Antiproliferative activity against human HepG2 cells assessed as reduction in cell viability incubated for 72 hrs by MTT assay; type: functional, cell-based; settings: HepG2, 72 h; summary of the method: as §1
MCF7 = assay: Antiproliferative activity against human MCF7 cells assessed as reduction in cell viability incubated for 72 hrs by MTT assay; type: functional, cell-based; settings: MCF7, 72 h; summary of the method: as §1
SW-620 = assay: Antiproliferative activity against human SW620 cells assessed as reduction in cell viability incubated for 72 hrs by MTT assay; type: functional, cell-based; settings: SW-620, 72 h; summary of the method: as §1
HFF = assay: Cytotoxicity against human HFF cells assessed as reduction in cell viability incubated for 72 hrs by MTT assay; type: cell-based; summary of the method: as §1
[1] = Cytotoxicity against human HELF cells assessed as minimum cytotoxic concentration by observing alteration in cell morphology incubated for 3 days by microscopic analysis; type: cell-based; settings: HELF cells
Summary of the method: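 Read-out is the minimum cytotoxic concentration (MCC): the lowest compound concentration giving a microscopically detectable change in cell morphology. Measured on confluent human embryonic lung (HEL) fibroblast cultures exposed to a range of compound concentrations.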

Human adenovirus 2 = assay: Antiviral activity against Human adenovirus 2 infected in human HELF cells assessed as reduction in virus-induced cytopathogenicity incubated for 7 days by microscopic analysis; type: functional, organism-based; settings: Human mastadenovirus C, 168 h
Human alphaherpesvirus 1 [2] = assay: Antiviral activity against Herpes simplex virus 1 KOS infected in human HELF cells assessed as reduction in virus-induced cytopathogenicity incubated for 7 days by microscopic analysis; type: functional, organism-based; settings: Human alphaherpesvirus 1, strain KOS, 168 h
Human alphaherpesvirus 2 = assay: Antiviral activity against Herpes simplex virus 2 G infected in human HELF cells assessed as reduction in virus-induced cytopathogenicity incubated for 7 days by microscopic analysis; type: functional, organism-based; settings: Human alphaherpesvirus 2, G, 168 h
Human alphaherpesvirus 1 [3] = assay: Antiviral activity against Herpes simplex virus 1 TK-KOS-ACV infected in human HELF cells assessed as reduction in virus-induced cytopathogenicity incubated for 7 days by microscopic analysis; type: functional, organism-based; settings: Human alphaherpesvirus 1, TK-KOS-ACV, 168 h
Human coronavirus 229E = assay: Antiviral activity against Human coronavirus 229E infected in human HELF cells assessed as reduction in virus-induced cytopathogenicity incubated for 7 days by microscopic analysis; type: functional, organism-based; settings: 168 h

Row | Compound | pIC50 (A549) | pIC50 (CFPAC-1) | pIC50 (HCT-116) | pIC50 (HeLa) | pIC50 (HepG2) | pIC50 (MCF7) | pIC50 (SW-620) | pIC50 (HFF) | MCC at 72 h [1] [µM] | pEC50 (Human adenovirus 2) | pEC50 (Human alphaherpesvirus 1 [2]) | pEC50 (Human alphaherpesvirus 2) | pEC50 (Human alphaherpesvirus 1 [3]) | pEC50 (Human coronavirus 229E)
1 | O=C1O[C@H]([C@@H](O)CO)C(O)=C1O [ASCORBIC ACID] | < 4.00 | < 4.00 | < 4.00 | < 4.00 | < 4.00 | < 4.00 | < 4.00 | < 4.00 | – | – | – | – | – | –
2 | O=C1O/C(=C\Cn2cc(CCCCl)nn2)C(OCc2ccccc2)=C1OCc1ccccc1 | – | < 4.00 | 4.17 | 4.17 | 4.09 | 4.63 | 4.67 | 4.03 | – | – | – | – | – | –
3 | CC(C)(C)OC(=O)N1CCN(C(=S)SCc2cn(C[C@H](O)[C@H]3OC(=O)C(OCc4ccccc4)=C3OCc3ccccc3)nn2)CC1 | < 4.00 | < 4.00 | < 4.00 | < 4.00 | < 4.00 | < 4.00 | < 4.00 | 7.22 | – | – | – | – | – | –
4 | O=C1O[C@H]([C@@H](O)Cn2cc(-c3ccc(Br)cc3)nn2)C(OCc2ccccc2)=C1OCc1ccccc1 | 6.12 | 5.23 | 5.03 | 5.41 | – | 5.25 | 5.42 | 5.29 | – | – | – | – | – | –
5 | O=C1O/C(=C\Cn2cc(-c3cc(C(F)(F)F)cc(C(F)(F)F)c3)nn2)C(OCc2ccccc2)=C1OCc1ccccc1 | < 4.00 | < 4.00 | < 4.00 | < 4.00 | < 4.00 | < 4.00 | < 4.00 | < 4.00 | – | – | – | – | – | –
6 | Cc1ccc(S(=O)(=O)NCc2cn(C[C@H](O)[C@H]3OC(=O)C(OCc4ccccc4)=C3OCc3ccccc3)nn2)cc1 | 4.78 | 4.17 | 4.88 | 4.84 | 4.60 | 5.19 | 4.34 | 7.30 | – | – | – | – | – | –
7 | CCCCCc1ccc(-c2cn(C[C@H](O)[C@H]3OC(=O)C(OCc4ccccc4)=C3OCc3ccccc3)nn2)cc1 | 5.21 | 5.00 | 4.86 | 5.08 | 5.13 | 5.05 | 4.91 | < 4.00 | – | – | – | – | – | –
8 | O=C1O[C@H]([C@@H](O)Cn2cc(-c3cc(F)cc(F)c3)nn2)C(OCc2ccccc2)=C1OCc1ccccc1 | 4.38 | 4.21 | 4.32 | 4.39 | 4.94 | 4.56 | < 4.00 | < 4.00 | – | – | – | – | – | –
9 | O=C1O[C@H]([C@@H](O)Cn2cc(CNS(=O)(=O)c3ccc(F)cc3)nn2)C(OCc2ccccc2)=C1OCc1ccccc1 | 4.65 | 4.46 | 4.64 | 4.60 | 4.74 | 4.57 | 4.39 | 7.52 | – | – | – | – | – | –
10 | Cc1ccc(-c2cn(C[C@H](O)[C@H]3OC(=O)C(OCc4ccccc4)=C3OCc3ccccc3)nn2)cc1 | 5.06 | < 4.00 | < 4.00 | 4.59 | 5.06 | < 4.00 | < 4.00 | < 4.00 | – | – | – | – | – | –
11 | COc1ccc(-c2cn(C[C@H](O)[C@H]3OC(=O)C(OCc4ccccc4)=C3OCc3ccccc3)nn2)cc1 | 4.55 | 4.58 | < 4.00 | 4.79 | 4.33 | 4.00 | 4.23 | > 8.00 | – | – | – | – | – | –
12 | CCCCCCCCCCc1cn(C/C=C2\OC(=O)C(OCc3ccccc3)=C2OCc2ccccc2)nn1 | < 4.00 | < 4.00 | 4.01 | < 4.00 | < 4.00 | 4.14 | 4.04 | < 4.00 | – | – | – | – | – | –
13 | O=C1O/C(=C\Cn2cc(C3CC3)nn2)C(OCc2ccccc2)=C1OCc1ccccc1 | < 4.00 | 4.01 | 4.49 | 4.11 | 4.27 | 5.03 | 4.53 | 4.77 | – | – | – | – | – | –
14 | O=C1O[C@H]([C@@H](O)Cn2cc(-c3cccc(O)c3)nn2)C(OCc2ccccc2)=C1OCc1ccccc1 | 4.22 | 4.27 | 4.37 | – | 4.20 | 4.29 | < 4.00 | 4.41 | – | – | – | – | – | –
15 | O=C1O[C@H]([C@@H](O)Cn2cc(-c3cc(C(F)(F)F)cc(C(F)(F)F)c3)nn2)C(OCc2ccccc2)=C1OCc1ccccc1 | 4.54 | 4.18 | 4.24 | 4.45 | 4.47 | 4.34 | 4.31 | 4.09 | – | – | – | – | – | –
16 | Nc1ccn([C@H]2CC[C@@H](CO)O2)c(=O)n1 [ZALCITABINE] | – | – | – | – | – | – | – | – | > 250 | 5.00 | – | – | – | –
17 | Cc1cn([C@H]2C[C@H](F)[C@@H](CO)O2)c(=O)[nH]c1=O [ALOVUDINE] | – | – | – | – | – | – | – | – | > 250 | 4.66 | – | – | – | –
18 | COc1ccccc1-c1cn(C[C@H](O)[C@H]2OC(=O)C(OCc3ccccc3)=C2OCc2ccccc2)nn1 | < 4.00 | < 4.00 | < 4.00 | < 4.00 | < 4.00 | < 4.00 | < 4.00 | 7.30 | – | – | – | – | – | –
19 | CCCCc1cn(C/C=C2\OC(=O)C(OCc3ccccc3)=C2OCc2ccccc2)nn1 | < 4.00 | 4.14 | 4.21 | 4.17 | 4.11 | 4.24 | – | 4.31 | 100 | 4.70 | < 4.00 | 5.02 | < 4.00 | 5.07
20 | O=C1O[C@H]([C@@H](O)Cn2cc(CCCCl)nn2)C(OCc2ccccc2)=C1OCc1ccccc1 | 4.54 | 4.23 | 4.44 | 4.44 | 4.46 | 4.61 | 4.16 | 4.57 | – | – | – | – | – | –
21 | O=C1O[C@H]([C@@H](O)Cn2cc(CCO)nn2)C(OCc2ccccc2)=C1OCc1ccccc1 | < 4.00 | < 4.00 | 4.14 | 4.16 | 4.17 | 4.20 | < 4.00 | 4.23 | – | – | – | – | – | –
22 | CCCCCc1ccc(-c2cn(C/C=C3\OC(=O)C(OCc4ccccc4)=C3OCc3ccccc3)nn2)cc1 | < 4.00 | < 4.00 | < 4.00 | < 4.00 | < 4.00 | < 4.00 | < 4.00 | < 4.00 | – | – | – | – | – | –
23 | O=C1O[C@H]([C@@H](O)Cn2cc(CNS(=O)(=O)c3ccc(Cl)cc3)nn2)C(OCc2ccccc2)=C1OCc1ccccc1 | 5.54 | 4.41 | 5.08 | 4.87 | 5.12 | 5.38 | 4.74 | 7.70 | – | – | – | – | – | –
